Data as given in PubChem BioAssay.
Calls of active or inactive are those of the source.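 How the source made its calls, unless noted: active means viability at or under a set limit in both replicates, limit being median viability minus 3 SD (cut at about 48% in these data, passing the limit was not always enough); inconclusive means at or under the limit in just one replicate; inactive means at or above the limit in both replicates.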

Legend:
[1] = Her2 expression decrease, cell viability multiplex – SKBR3 breast tumor cells, AlphaScreen, ATP viability, primary screen (AID 461;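 active means Her2 level under about 52% in both replicate screens, with viability over 70% of control, limit read from the data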;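 on Her2 level: lower value means less Her2 protein in the cells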;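 on viability: percent of carrier control wells set as 100% viability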); conditions: SKBR3 Her2 protein level, 18-24 h, measured here: SKBR3 viability, ATP luminescence, at 10 µM
[2] = target: Receptor tyrosine-protein kinase erbB-2 (Homo sapiens) (UniProt P04626); test: as above; conditions: 18-24 h, at 10 µM, stronger effect = lower value
[3] = reduced viability of SK-BR-3 breast cancer cells – cell-based, 24 h, human, pilot screen (AID 572;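 active means viability at or below 10% of carrier control in both of two separate runs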;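 further: compound exposure lasted between 18 and 24 h rather than exactly 24 h; 100% = carrier-treated control wells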); conditions: SK-BR-3 viability, CellTiter-Glo luminescence, at 10 µM, stronger effect = lower value
[4] = HUVEC growth inhibition – cell-based, human, primary screen (AID 575;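 active means viability at or below 30% in both replicate assays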;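 further: 100% = median of untreated cell wells with 0.1% DMSO on each plate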); conditions: HUVEC proliferation, CellTiter-Glo luminescence, 72 h; at 10 µM; stronger effect = lower value
Summary of the method: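 Test system: HUVEC primary cells. Quantity: 1250 endothelial cells in each well. Dosing: single-point 10 µM, DMSO 0.1% final. Incubation: 72 h treatment at 37 °C. Measured by: CTG luminescence. Control set: DMSO cell controls and MePR drug controls. Plate: collagen-coated 384-well format.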

[5] = H69AR cell proliferation blockers – human, duplicate replicates, primary screen (AID 580); conditions: H69AR lung tumor cells viability, ATP luminescence, 72 h; at 10 µM; stronger effect = lower value;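 further: 100% = mean luminescence of untreated wells and 0% = no signal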
[6] = MRP1 drug-resistance reversers in H69AR cells – cell-based, doxorubicin co-treatment, pilot screen (AID 601;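 active means viability loss from added drug above about 55%, and viability with drug at most 40%, in both replicates, limit read from the data, passing the limit was not always enough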); conditions: CellTiter-Glo, 72 h, at 10 µM; for differential viability (reversal): stronger effect = higher value
[7] = yeast transport mutant growth inhibition pilot in 384-well plates, post-Golgi transport modulator project (AID 636; in the data active means inhibition above about 31%); conditions: absorbance 615 nm, about 18 h, stronger effect = higher value
[8] = growth suppression of yeast trafficking mutant, preliminary HTS, modulators of trafficking downstream of Golgi apparatus project, 1536-format plate, OD 615 nm (AID 637; in the data active means inhibition above about 30%); conditions: yeast transport mutant growth, absorbance 615 nm, 18 h; stronger effect = higher value
[9] = H69AR cells + 2 uM doxorubicin, measured here: viability with 2 uM doxorubicin, stronger effect = lower value
[10] = H69AR cells, compound alone cytotoxicity

Chain of Receptor tyrosine-protein kinase erbB-2 (Homo sapiens) (P04626 whole entry, looked up): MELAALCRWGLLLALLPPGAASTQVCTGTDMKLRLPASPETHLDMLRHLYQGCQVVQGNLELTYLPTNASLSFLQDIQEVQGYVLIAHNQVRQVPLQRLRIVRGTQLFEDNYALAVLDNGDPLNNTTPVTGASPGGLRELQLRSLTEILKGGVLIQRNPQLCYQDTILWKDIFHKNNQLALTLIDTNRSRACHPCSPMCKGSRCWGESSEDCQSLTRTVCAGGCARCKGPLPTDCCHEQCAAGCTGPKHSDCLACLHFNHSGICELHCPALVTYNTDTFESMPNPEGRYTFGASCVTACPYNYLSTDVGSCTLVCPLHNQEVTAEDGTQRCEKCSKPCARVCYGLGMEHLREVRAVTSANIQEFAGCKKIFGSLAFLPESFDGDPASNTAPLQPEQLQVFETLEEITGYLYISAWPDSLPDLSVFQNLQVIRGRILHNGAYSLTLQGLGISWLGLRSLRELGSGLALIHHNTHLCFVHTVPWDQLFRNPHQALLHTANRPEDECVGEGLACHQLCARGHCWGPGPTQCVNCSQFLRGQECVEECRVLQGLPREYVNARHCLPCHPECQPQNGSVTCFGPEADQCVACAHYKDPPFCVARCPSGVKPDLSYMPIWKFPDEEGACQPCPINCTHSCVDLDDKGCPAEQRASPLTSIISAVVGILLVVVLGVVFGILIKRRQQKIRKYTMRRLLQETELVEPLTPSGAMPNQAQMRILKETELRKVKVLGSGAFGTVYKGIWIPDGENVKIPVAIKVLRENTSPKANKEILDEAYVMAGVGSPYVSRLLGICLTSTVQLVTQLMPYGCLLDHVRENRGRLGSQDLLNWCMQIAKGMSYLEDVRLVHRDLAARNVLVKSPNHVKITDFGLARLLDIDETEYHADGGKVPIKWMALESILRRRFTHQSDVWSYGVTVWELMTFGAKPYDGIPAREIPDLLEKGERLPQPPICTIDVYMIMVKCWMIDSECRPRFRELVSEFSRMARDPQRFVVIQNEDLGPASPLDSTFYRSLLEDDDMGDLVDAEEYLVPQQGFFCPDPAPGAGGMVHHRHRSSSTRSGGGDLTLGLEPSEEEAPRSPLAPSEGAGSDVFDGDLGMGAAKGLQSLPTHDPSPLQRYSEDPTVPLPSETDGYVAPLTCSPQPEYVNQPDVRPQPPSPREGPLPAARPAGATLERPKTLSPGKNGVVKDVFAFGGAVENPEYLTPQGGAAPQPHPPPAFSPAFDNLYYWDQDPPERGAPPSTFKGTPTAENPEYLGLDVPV

| SMILES | viability [1] [%] | Her2 level [2] | viability [3] | viability [4] | viability [5] | differential viability (reversal) ([6]; H69AR cells + 2 uM doxorubicin) | viability [6, 9] [%] | viability [6, 10] [%] | inhibition [7] | inhibition [8] |
| --- | --- | --- | --- | --- | --- | --- | --- | --- | --- | --- |
| COc1ccc2c(C(=O)CN(C)C3CCCCC3)c[nH]c2c1 | 115 | 72.5% (inactive) | 115% (inactive) | 92.3% (inactive) | 64.7% (inactive) | -10.2% (inactive) | 74.9 | 64.7 | -0.92% (inactive) | -0.81% (inactive) |
| CCc1nnc2n1N=C(c1ccc(-c3ccc(Cl)cc3Cl)o1)CS2 | 99.5 | 81.5% (inactive) | 99.5% (inactive) | 110% (inactive) | 108% (inactive) | 23.9% (inactive) | 84.4 | 108 | -2.99% (inactive) | -3.17% (inactive) |
| CCS(=O)(=O)N1CCCC(C(=O)NCc2cccc(OC)c2)C1 (stereo not given) | 106 | 108% (inactive) | 106% (inactive) | 98.1% (inactive) | 96.6% (inactive) | -4.98% (inactive) | 102 | 96.6 | -5.2% (inactive) | 5.41% (inactive) |
| Cc1c(NC(=O)C2(c3ccccc3)CCOCC2)c(=O)n(-c2ccccc2)n1C | 92.5 | 92% (inactive) | 92.5% (inactive) | 113% (inactive) | 93.6% (inactive) | -3.73% (inactive) | 97.3 | 93.6 | -3.07% (inactive) | -4.76% (inactive) |
| COc1ccc(-c2cc(C(F)(F)F)n3ncc(C(=O)NCC4CCCO4)c3n2)cc1 (stereo not given) | 84 | 116% (inactive) | 84% (inactive) | 78.9% (inactive) | 41.7% (active) | -5.95% (inactive) | 47.6 | 41.7 | -1.54% (inactive) | -3.67% (inactive) |
| CC(C)NC(=O)CSc1nnc(-c2ccc(C(C)(C)C)cc2)n1C | 95 | 82% (inactive) | 95% (inactive) | 71.5% (inactive) | 103% (inactive) | 11.6% (inactive) | 91.4 | 103 | -2.24% (inactive) | -3.65% (inactive) |
| CCN(C#N)c1nc(NC(C)C)nc(NC(C)C)n1 | 96.5 | 93% (inactive) | 96.5% (inactive) | 97.6% (inactive) | 93.6% (inactive) | 4.81% (inactive) | 88.8 | 93.6 | -4.46% (inactive) | -7.17% (inactive) |
| CCOc1ccc(NCc2nnc(SCC(=O)Nc3cc(C)on3)n2-c2ccccc2OC)cc1 | 106 | 79% (inactive) | 106% (inactive) | 41.7% (inactive) | 13.1% (active) | -19% (inactive) | 32.1 | 13.1 | -4.8% (inactive) | 2.86% (inactive) |
| COc1ccc(CNC(=O)COC(=O)c2n[nH]c3ccccc23)cc1OC | 88 | 84.5% (inactive) | 88% (inactive) | 89.7% (inactive) | 92.6% (inactive) | 8.04% (inactive) | 84.6 | 92.6 | -7.47% (inactive) | 2.38% (inactive) |
| CCOc1ccc(-n2c(=O)cc(N3CCN(c4ccccc4)CC3)[nH]c2=O)cc1 | 94 | 84% (inactive) | 94% (inactive) | 96.1% (inactive) | 103% (inactive) | 7.43% (inactive) | 95.6 | 103 | -6.13% (inactive) | 6.07% (inactive) |
| COC(=O)c1cc(NS(=O)(=O)c2ccc3c(c2)CCC(=O)N3)cc(C(=O)OC)c1 | 112 | 86% (inactive) | 112% (inactive) | 94.2% (inactive) | 96.5% (inactive) | 1.56% (inactive) | 95 | 96.5 | 0% (inactive) | -2.86% (inactive) |
| COc1ccccc1N1CCN(C(=O)c2ccc(S(=O)(=O)N3CCCCCC3)cc2)CC1 | 89.5 | 98.5% (inactive) | 89.5% (inactive) | 89.4% (inactive) | 85.5% (inactive) | -2.48% (inactive) | 88 | 85.5 | -5.73% (inactive) | -3.44% (inactive) |
| O=C(O)[C@@H]1CCCN1c1ncnc2sc3c(c12)CCC3 | 128 | 100% (inactive) | 128% (inactive) | 98.3% (inactive) | 106% (inactive) | 3.99% (inactive) | 102 | 106 | -6.8% (inactive) | 0.32% (inactive) |
| COc1ccc(CCNC(=O)C2=COCCO2)cc1 | 126 | 94% (inactive) | 126% (inactive) | 109% (inactive) | 108% (inactive) | 4.46% (inactive) | 104 | 108 | -6.58% (inactive) | -5.08% (inactive) |
| COCCNC(=O)CN(C)S(=O)(=O)c1ccc2c(c1)OCCO2 | 107 | 102% (inactive) | 107% (inactive) | 104% (inactive) | 100% (inactive) | 12% (inactive) | 88.2 | 100 | -4.8% (inactive) | -2.26% (inactive) |
| COc1ccc2nc(NC(=O)C(NS(=O)(=O)c3cccs3)C(C)C)sc2c1 (stereo not given) | 90.5 | 77% (inactive) | 90.5% (inactive) | 70.7% (inactive) | 92.7% (inactive) | 5.86% (inactive) | 86.9 | 92.7 | -2.5% (inactive) | -5.64% (inactive) |
| CCOC(=O)Cn1c(CN2CCN(c3cccc(Cl)c3)CC2)nc2c1c(=O)[nH]c(=O)n2C | 92.5 | 87% (inactive) | 92.5% (inactive) | 69% (inactive) | 72.5% (inactive) | -6.24% (inactive) | 78.7 | 72.5 | 0% (inactive) | 1.17% (inactive) |
| COc1cc(C)nc(OCCNC(=O)COc2ccc(Cl)cc2C)n1 | 96.5 | 100% (inactive) | 96.5% (inactive) | 95.2% (inactive) | 107% (inactive) | 8.69% (inactive) | 98 | 107 | -0.93% (inactive) | 1.64% (inactive) |
| CCN1CCN(C(=O)c2ccc3c(=O)n(CCC4=CCCCC4)c(=O)[nH]c3c2)CC1 | 91 | 114% (inactive) | 91% (inactive) | 78.1% (inactive) | 84.7% (inactive) | 16.7% (inactive) | 67.9 | 84.7 | -8.29% (inactive) | -0.55% (inactive) |
| Cc1cc(NC(=O)CCCN2C(=O)c3cccnc3C2=O)no1 | 92 | 95.5% (inactive) | 92% (inactive) | 94.3% (inactive) | 107% (inactive) | 5.19% (inactive) | 102 | 107 | -2.84% (inactive) | -1.64% (inactive) |
| COc1ccc(Nc2nc(OC)nc(N3CCN(c4ccc(OC)cc4)CC3)n2)cc1 | 123 | 98% (inactive) | 123% (inactive) | 66.7% (inactive) | 71.3% (inactive) | -5.71% (inactive) | 77 | 71.3 | -6.27% (inactive) | -3.06% (inactive) |
| Cc1c2c(nc3nc4ccccc4n13)CC(C)(C)CC2=O | 130 | 100% (inactive) | 130% (inactive) | 91.1% (inactive) | 70.9% (inactive) | 36.9% (inactive) | 34 | 70.9 | -3.42% (inactive) | 4.43% (inactive) |
| COc1ccc(C)cc1S(=O)(=O)N(C)CC(=O)Nc1ccc2c(c1)OCCO2 | 92 | 92% (inactive) | 92% (inactive) | 107% (inactive) | 89.1% (inactive) | 5.96% (inactive) | 83.2 | 89.1 | -5.33% (inactive) | -12.5% (inactive) |
| O=S(=O)(NCCc1csc(-c2ccccc2)n1)c1ccc2c(c1)OCCO2 | 103 | 76% (inactive) | 103% (inactive) | 101% (inactive) | 93.6% (inactive) | 4.63% (inactive) | 89 | 93.6 | -1.97% (inactive) | 4.59% (inactive) |
| COC(=O)c1ccc(C)c(NS(=O)(=O)c2ccc3c(c2)OCCO3)c1 | 87.5 | 74% (inactive) | 87.5% (inactive) | 49.2% (inactive) | 35% (active) | -37% (inactive) | 72 | 35 | 1.54% (inactive) | -3.67% (inactive) |
| Cc1cc(OCC(=O)N2CCOCC2)cc2oc(=O)c3ccccc3c12 | 108 | 100% (inactive) | 108% (inactive) | 109% (inactive) | 85.1% (inactive) | -0.74% (inactive) | 85.9 | 85.1 | 0.39% (inactive) | -10.8% (inactive) |
| COc1cc(NC(=O)c2cc(OC)c(OC)c(OC)c2)c(OC)cc1NC(=O)CN1CCCCC1 | 86.5 | 68.5% (inactive) | 86.5% (inactive) | 67.9% (inactive) | 65.9% (inactive) | -11.7% (inactive) | 77.6 | 65.9 | -5.27% (inactive) | -7.5% (inactive) |
| CS(=O)(=O)c1ccc2nc(NC(=O)CCC(=O)c3cccs3)sc2c1 | 91 | 102% (inactive) | 91% (inactive) | 87.5% (inactive) | 69.8% (inactive) | -4.38% (inactive) | 74.2 | 69.8 | -1.05% (inactive) | 4.35% (inactive) |
